Experimental data gathered from unrelated publications.
Protocols differ between the studies behind these lines.
Target: Cytoplasmic tyrosine-protein kinase BMX (BMX, Homo sapiens, UniProt P51813)
One construct used (P51813 1-675): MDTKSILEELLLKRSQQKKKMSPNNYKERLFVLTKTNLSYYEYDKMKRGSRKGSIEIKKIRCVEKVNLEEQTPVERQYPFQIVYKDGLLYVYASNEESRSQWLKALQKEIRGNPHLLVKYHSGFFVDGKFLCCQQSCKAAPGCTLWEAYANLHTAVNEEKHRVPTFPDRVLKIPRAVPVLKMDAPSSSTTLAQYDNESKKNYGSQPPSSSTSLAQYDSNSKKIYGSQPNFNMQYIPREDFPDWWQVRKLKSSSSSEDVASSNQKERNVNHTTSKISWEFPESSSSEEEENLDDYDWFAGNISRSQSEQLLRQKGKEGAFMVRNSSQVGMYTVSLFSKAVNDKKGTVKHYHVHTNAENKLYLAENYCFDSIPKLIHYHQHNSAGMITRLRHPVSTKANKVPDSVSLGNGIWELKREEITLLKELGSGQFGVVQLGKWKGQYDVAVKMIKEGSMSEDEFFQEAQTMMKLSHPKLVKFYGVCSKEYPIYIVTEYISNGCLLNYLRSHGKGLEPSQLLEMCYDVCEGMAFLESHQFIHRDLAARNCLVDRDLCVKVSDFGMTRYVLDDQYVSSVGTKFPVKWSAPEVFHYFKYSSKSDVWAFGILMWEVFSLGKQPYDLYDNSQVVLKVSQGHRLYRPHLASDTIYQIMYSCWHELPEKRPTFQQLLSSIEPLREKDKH

N#CC1(c2ccccn2)CCN(Cc2cc(C(=O)O)c(=O)n3ccccc23)CC1 — remaining binding (cell-free assay; competition with immobilised ligand; 1 µM): 88%
C#Cc1n[nH]c2c(-c3cn([C@@H](C)c4ccccn4)c(=O)[nH]c3=O)cc(F)cc12 — inhibition (enzyme activity; inhibitor; 0.1 µM): -1.6%
Nc1ncc(-c2nc(N3CCOCC3)nc(N3CCOCC3)n2)c(C(F)F)n1 — remaining binding (binding; competition with immobilised ligand; 10 µM): 86%
O=c1[nH]c2ccccc2n1C1CCN(Cc2ccc(-c3[nH]c4cc5ncnc5cc4nc3-c3ccccc3)cc2)CC1 — remaining signal (cell-free assay; 0.5 µM): 108%
C#Cc1n[nH]c2c(-c3cn([C@@H](C)c4ccccc4)c(=O)[nH]c3=O)cc(F)cc12 — inhibition (enzyme activity; inhibitor; 0.1 µM): -7.4%
Cn1cncc1[C@@](O)(COc1ccc(C#N)cc1-c1ccc(OC(F)(F)F)cc1)c1ccc(C#N)cc1 — remaining binding (cell-free assay; competition with immobilised ligand; 1 µM): 64%
Cn1cc(-c2cccc(N3CCc4c(sc5c4CC(C)(C)C5)C3=O)c2CO)cc(Nc2ccncn2)c1=O — inhibition (enzyme activity; inhibitor; 1 µM): 49%
COc1ncccc1-c1cnn2ccc(N3CCN(C(=O)OC(C)C)CC3)nc12 — remaining binding (binding; competition with immobilised ligand; 1 µM): 91%
CCn1cnc2c(Nc3cccc(Cl)c3)nc(N[C@H]3CCCC[C@H]3N)nc21 — remaining activity (enzyme activity; inhibitor; 0.5 µM): 90.7%
Cn1cc(-c2cc(F)cc(N3CCn4c(cc5c4CCCC5)C3=O)c2CO)cc(Nc2ccc(N3CCN(C4COC4)CC3)cn2)c1=O — inhibition (enzyme activity; inhibitor; 0.1 µM): 37%
Cc1nn(C)cc1-c1nc2c(N3CCN(Cc4ccc(Cl)cc4)CC3)c(Cl)cnc2[nH]1 — remaining binding (binding; competition with immobilised ligand; 1 µM): 100%
